Test results as given in ChEMBL document CHEMBL4118188, “A small diversity library of α-methyl amide analogs of sulindac for probing anticancer structure-activity relationships” (Bioorg Med Chem Lett, 2018).

Experiments:
[1] = system: BJ; assay: Growth inhibition of human BJ cells after 72 hrs by CellTiter-Glo reagent based assay; type: cell-based
[2] = system: REH; assay: Growth inhibition of human REH cells measured after 72 hrs by CellTiter-Glo reagent based assay; type: functional, cell-based
Summary of the method: (§1)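 Cell line sources: Raji is a Burkitt's lymphoma line (FAB L3); Jurkat E6-1 is an acute T-cell leukemia line; REH is a patient-derived precursor B-cell ALL line expressing only wild-type MLL and wild-type AF4; 697 was established from bone marrow of children with relapsed ALL; CPC300 derives from a mouse model of choroid plexus carcinoma.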

[3] = system: MDA-MB-231; assay: Growth inhibition of human MDA-MB-231 cells measured after 96 hrs by Celltiter-Glo reagent based assay; type: functional; conditions: MDA-MB-231, 96 h
[4] = system: Jurkat E6.1; assay: Growth inhibition of human Jurkat E6-1 cells measured after 72 hrs by Celltiter-Glo reagent based assay; type: functional, cell-based; summary of the method: as §1
[5] = system: HT-29; assay: Growth inhibition of human HT-29 cells measured after 72 hrs by Celltiter-Glo reagent based assay; type: functional; conditions: HT-29, 72 h
[6] = system: PC-3; assay: Growth inhibition of human PC3 cells measured after 72 hrs by Celltiter-Glo reagent based assay; type: functional; conditions: PC-3, 72 h
[7] = Growth inhibition of mouse CPC300 cells measured after 72 hrs by Celltiter-Glo reagent based assay; type: functional; summary of the method: as §1
[8] = Growth inhibition of human NALM16 cells measured after 72 hrs by Celltiter-Glo reagent based assay; type: functional
[9] = system: Raji; assay: Growth inhibition of human Raji cells measured after 72 hrs by Celltiter-Glo reagent based assay; type: functional, cell-based; summary of the method: as §1
[10] = system: 697; assay: Growth inhibition of human 697 cells after 72 hrs by CellTiter-Glo reagent based assay; type: functional, cell-based; summary of the method: as §1
[11] = Homo sapiens, NALM16, 72 h, read-out: EC50
[12] = Homo sapiens, REH, 72 h, read-out: EC50
[13] = Homo sapiens, Raji, 72 h, read-out: EC50
[14] = Homo sapiens, Jurkat E6.1, 72 h, read-out: EC50
[15] = Homo sapiens, 697, 72 h, read-out: EC50

CSc1ccc(/C=C2/C(C)=C(C(C)C(=O)N(CCCNC(C)C)C(C)C)c3cc(F)ccc32)cc1 (stereo not given)
EC50 [1]: > 7.57 µM | EC50 ([2]; reh): Not Active | CC50 [3]: 2.91 µM | EC50 ([4]; jurkat e6.1): Not Active | CC50 [5]: 1.26 µM | CC50 [6]: 3.18 µM | EC50 [7]: Not Active | EC50 [8, 11]: 1.5 µM | EC50 ([9]; raji): Not Active | EC50 [10]; 697: Not Active

CSc1ccc(/C=C2/C(C)=C(C(C)C(=O)N(C)CCCN(C)C)c3cc(F)ccc32)cc1 (stereo not given)
EC50 [1]: > 7.57 µM | EC50 [2, 12]: 38 µM | CC50 [3]: 4.11 µM | EC50 ([4]; jurkat e6.1): Not Active | CC50 [5]: 2.12 µM | CC50 [6]: 5.5 µM | EC50 [7]: Not Active | EC50 [8]: Not Active | EC50 ([9]; raji): Not Active | EC50 [10]; 697: Not Active

CSc1ccc(/C=C2/C(C)=C(C(C)C(=O)NCCN(C)C)c3cc(F)ccc32)cc1 (stereo not given)
EC50 [1]: > 7.57 µM | EC50 ([2]; reh): Not Active | CC50 [3]: 3.88 µM | EC50 ([4]; jurkat e6.1): Not Active | CC50 [5]: 1.8 µM | CC50 [6]: 5.07 µM | EC50 [7]: Not Active | EC50 [8, 11]: 76 µM | EC50 ([9]; raji): Not Active | EC50 [10]; 697: Not Active

CCN(CCN(C)C)C(=O)C(C)C1=C(C)/C(=C/c2ccc(SC)cc2)c2ccc(F)cc21 (stereo not given)
EC50 [1]: > 7.57 µM | EC50 [2, 12]: 10 µM | CC50 [3]: 3.18 µM | EC50 ([4]; jurkat e6.1): Not Active | CC50 [5]: 1.13 µM | CC50 [6]: 3.54 µM | EC50 [7]: Not Active | EC50 [8]: Not Active | EC50 [9, 13]: < 0.00038 µM | EC50 [10]; 697: Not Active

CSc1ccc(/C=C2/C(C)=C(C(C)C(=O)N(CCNC(C)C)C(C)C)c3cc(F)ccc32)cc1 (stereo not given)
EC50 [1]: > 7.57 µM | EC50 ([2]; reh): Not Active | CC50 [3]: 3.83 µM | EC50 ([4]; jurkat e6.1): Not Active | CC50 [5]: 1.5 µM | CC50 [6]: 3.91 µM | EC50 [7]: Not Active | EC50 [8]: Not Active | EC50 ([9]; raji): Not Active | EC50 [10]; 697: Not Active

CSc1ccc(/C=C2/C(C)=C(C(C)C(=O)NCCN3CCNCC3)c3cc(F)ccc32)cc1 (stereo not given)
EC50 [1]: > 7.57 µM | EC50 [2, 12]: 26 µM | CC50 [3]: 5.32 µM | EC50 ([4]; jurkat e6.1): Not Active | CC50 [5]: 2.22 µM | CC50 [6]: 5.91 µM | EC50 [7]: Not Active | EC50 [8]: Not Active | EC50 [9, 13]: 45 µM | EC50 [10]; 697: Not Active

CSc1ccc(/C=C2/C(C)=C(C(C)C(=O)NCCN3CCCC3)c3cc(F)ccc32)cc1 (stereo not given)
EC50 [1]: > 7.57 µM | EC50 [2, 12]: 76 µM | CC50 [3]: 5 µM | EC50 [4, 14]: 76 µM | CC50 [5]: 2.03 µM | CC50 [6]: 5.68 µM | EC50 [7]: Not Active | EC50 [8]: Not Active | EC50 ([9]; raji): Not Active | EC50 [10, 15]: 76 µM

CCN(CC)CCCNC(=O)C(C)C1=C(C)/C(=C/c2ccc(SC)cc2)c2ccc(F)cc21 (stereo not given)
EC50 [1]: > 7.57 µM | EC50 ([2]; reh): Not Active | CC50 [3]: 4.23 µM | EC50 ([4]; jurkat e6.1): Not Active | CC50 [5]: 2.17 µM | CC50 [6]: 6.13 µM | EC50 [7]: Not Active | EC50 [8]: Not Active | EC50 ([9]; raji): Not Active | EC50 [10]; 697: Not Active

COc1cc(/C=C2/C(C)=C(C(C)C(=O)NCc3ccccc3)c3cc(F)ccc32)cc(OC)c1OC (stereo not given)
EC50 [1]: > 7.57 µM | EC50 [2, 12]: 7 µM | CC50 [3]: 3.81 µM | EC50 [4, 14]: 7.7 µM | CC50 [5]: 2.77 µM | CC50 [6]: 4.92 µM | EC50 [7]: Not Active | EC50 [8, 11]: 8 µM | EC50 [9, 13]: 13 µM | EC50 [10, 15]: 6.1 µM

CSc1ccc(/C=C2/C(C)=C(C(C)C(=O)N3CCN(CCN(C)C)CC3)c3cc(F)ccc32)cc1 (stereo not given)
EC50 [1]: > 7.57 µM | EC50 ([2]; reh): Not Active | CC50 [3]: 3.77 µM | EC50 ([4]; jurkat e6.1): Not Active | CC50 [5]: 2.02 µM | CC50 [6]: 5.98 µM | EC50 [7]: Not Active | EC50 [8, 11]: 2.1 µM | EC50 ([9]; raji): Not Active | EC50 [10]; 697: Not Active

CCN(CC)CCNC(=O)C(C)C1=C(C)/C(=C/c2ccc(SC)cc2)c2ccc(F)cc21 (stereo not given)
EC50 [1]: > 7.57 µM | EC50 [2, 12]: 14 µM | CC50 [3]: 5.38 µM | EC50 ([4]; jurkat e6.1): Not Active | CC50 [5]: 2.03 µM | CC50 [6]: 6.21 µM | EC50 [7]: Not Active | EC50 [8]: Not Active | EC50 ([9]; raji): Not Active | EC50 [10]; 697: Not Active

CSc1ccc(/C=C2/C(C)=C(C(C)C(=O)N3CCN(c4ccncc4)CC3)c3cc(F)ccc32)cc1 (stereo not given)
EC50 [1]: > 7.57 µM | EC50 ([2]; reh): Not Active | CC50 [3]: 3.95 µM | EC50 ([4]; jurkat e6.1): Not Active | CC50 [5]: 2.2 µM | CC50 [6]: 4.68 µM | EC50 [7]: Not Active | EC50 [8]: Not Active | EC50 ([9]; raji): Not Active | EC50 [10, 15]: 76 µM
